Laboratory results taken from ChEMBL document CHEMBL1128194, “A new series of pyridinone derivatives as potent non-nucleoside human immunodeficiency virus type 1 specific reverse transcriptase inhibitors” (J Med Chem, 1995).

Tests used:
[1] = target: Human immunodeficiency virus type 1 reverse transcriptase (Human immunodeficiency virus 1, UniProt Q72547); test: Inhibition of HIV-1 reverse transcriptase (RT)
Outline: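 Recombinant HIV-1 RT (20–50 nM) was expressed in yeast. Assays ran 10 min at 37 °C in 50 mM Tris-HCl pH 8.0 with 5 mM MgCl2, 4 mM DTT, 80 mM KCl and BSA. Template-primer was poly(C)-oligo(dG) (5:1, 0.48 A260/mL), with 2 μM dGTP plus [3H]dGTP. Product was precipitated with cold TCA/pyrophosphate, filtered and scintillation counted. Compounds were in DMSO, with matched DMSO controls.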

CEM-SS [2] = test: Cytotoxicity against wild type HIV-1-IIIB strain infected CEMSS cells.; type: functional; details: Homo sapiens
Outline: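 Uninfected cells were incubated with compound for 5 days. Viability was read by MTT reduction to formazan at OD540. CC50 is the concentration that halves OD540, taken from a median-effect computer analysis.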

[3] = test system: Human immunodeficiency virus 1; test: Inhibition of wild type HIV-1-IIIB strain replication in CEM-SS cells; type: functional, organism-based; details: Human immunodeficiency virus 1, CEM-SS
Outline: (§1)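 Cells were infected with 100 TCID50 for 30 min and washed twice to remove unbound virus. They were then cultured 5 days with a range of compound concentrations. Virus production was quantified as particle-associated RT activity in the supernatant. IC50 was derived from a computer-generated median-effect plot of dose–effect data.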

CEM-SS [4] = test: Specific index of IC50 and CC50 on HIV-1 IIIB wild type; type: functional
[5] = Specific index of IC50 and CC50 on HIV-1 Nevirapine resistant strain; type: functional
CEM-SS [6] = test: The compound was tested for inhibition of nevirapine HIV-1 resistant strain; type: functional, cell-based; details: Homo sapiens
Outline: (§2)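 Cells infected with 100 TCID50 virus for 30 min. Unbound virus removed by two washes, then cells cultured 5 days with a range of compound concentrations. Virus production read as particle-associated RT activity in the culture supernatant. IC50 taken from a computer-generated median effect plot of the dose–effect data.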

CEM-SS [7] = test: The compound was tested for cytotoxicity against nevirapine HIV-1 resistant strain infected CEMSS cells; type: functional; details: Homo sapiens
CEM-SS [8] = test: The compound was tested for inhibition of wild type HIV-1-IIIB strain; type: functional, cell-based; details: Homo sapiens; outline: as §1
CEM-SS [9] = test: The compound was tested for inhibition of Nevirapine resistant HIV-1 (N119) cells; type: functional, cell-based; details: Homo sapiens; outline: as §2

Structure (SMILES)	IC50 [1]	IC50 (CEM-SS [8])	CC50 (CEM-SS [2])	IC50 [3]	Specific index (CEM-SS [4])	Specific index [5]	IC50 (CEM-SS [6])	CC50 (CEM-SS [7])	IC50 (CEM-SS [9])
CCOC(=O)c1c(Sc2cc(C)cc(C)c2)c(CC)c(C)[nH]c1=O	0.6 µM	–	–	–	–	–	–	–	–
Cc1cnc(O)c([N+](=O)[O-])c1Sc1nc2ccccc2o1	–	–	16 µM	5.5 µM	>2	–	–	–	–
CCc1cnc(O)c([N+](=O)[O-])c1Sc1cc(C)cc(C)c1	–	–	> 10 µM	~0.09 µM	>111	> 1	6.7 µM	–	–
CCOC(=O)c1c(O)nc(C)c(CC)c1Sc1cc(C)cc(C)c1	–	–	> 10 µM	0.003 µM	>3333	> 4.5	2.2 µM	–	–
Cc1cnc(O)c([N+](=O)[O-])c1Sc1ccccc1	–	–	> 10 µM	> 10 µM	–	–	–	–	–
Cc1c(Sc2ccccc2)n(COCc2ccccc2)c(=O)[nH]c1=O	0.4 µM	–	–	–	–	–	–	–	–
Cc1cnc(O)c([N+](=O)[O-])c1Sc1nc2ccccc2s1	–	–	13.5 µM	14.5 µM	–	–	–	–	–
CCc1c(C)[nH]c(=O)c([N+](=O)[O-])c1Sc1cc(C)cc(C)c1	0.03 µM	–	–	–	–	–	–	–	–
Cc1cnc(O)c([N+](=O)[O-])c1Sc1nccn1C	–	–	68.5 µM	56 µM	>1	–	–	–	–
Cc1cc(C)cc(Sc2c(C)cnc(O)c2NC=O)c1	–	–	> 100 µM	6.6 µM	>15	–	–	–	–
Cc1cnc(O)c([N+](=O)[O-])c1Sc1nc2ccccc2[nH]1	–	–	54.5 µM	43.5 µM	>1	–	–	–	–
Cc1cc(C)cc(Nc2c(C)cnc(O)c2[N+](=O)[O-])c1	–	–	> 100 µM	45 µM	>2	–	–	–	–
CCc1c(C)nc(O)c([N+](=O)[O-])c1Sc1cc(C)cc(C)c1	–	–	> 10 µM	~0.006 µM	>1666	> 38	0.26 µM	–	–
CCc1c(C)nc(O)c(NC(C)=O)c1Sc1cc(C)cc(C)c1	–	–	80 µM	0.05 µM	1600	> 23	4.3 µM	> 100 µM	–
CCc1cnc(O)c(N)c1Sc1cc(C)cc(C)c1	–	–	> 10 µM	0.01 µM	>1000	> 1	6.7 µM	–	–
CCCCCCC(=O)Nc1c(O)ncc(C)c1Sc1cc(C)cc(C)c1	–	> 10 µM	> 10 µM	–	–	–	–	–	–
Cc1cnc(O)c(N)c1Sc1nc2ccccc2o1	–	–	7.5 µM	8 µM	–	–	–	–	–
Cc1cc(C)cc(Sc2c(C)cnc(O)c2NC(=O)Cc2ccccc2)c1	–	–	> 10 µM	> 10 µM	–	–	–	–	–

Structure (SMILES)	IC50 [1]	IC50 (CEM-SS [8])	CC50 (CEM-SS [2])	IC50 [3]	Specific index (CEM-SS [4])	Specific index [5]	IC50 (CEM-SS [6])	CC50 (CEM-SS [7])	IC50 (CEM-SS [9])
Cc1cc(C)nc(Sc2c(C)cnc(O)c2[N+](=O)[O-])n1	–	–	19.5 µM	17.5 µM	>1	–	–	–	–
Cc1cnc(O)c([N+](=O)[O-])c1Sc1ccccn1	–	–	28.5 µM	18 µM	>1	–	–	–	–
Cc1cc(C)cc(Sc2c(N)c(O)nc3ccccc23)c1	–	–	> 9 µM	0.25 µM	>36	> 1.5	6.6 µM	8.2 µM	–
CCC(=O)Nc1c(O)ncc(C)c1Sc1cc(C)cc(C)c1	> 4 µM	–	> 100 µM	41.4 µM	>2	–	–	–	–
CCOC(=O)Nc1c(O)ncc(C)c1Sc1cc(C)cc(C)c1	–	–	> 100 µM	7.5 µM	>13	–	–	–	–
CC(=O)Nc1c(O)ncc(C)c1Sc1cc(C)cc(C)c1	> 4 µM	–	> 100 µM	0.067 µM	>1492	–	> 100 µM	–	–
Cc1cccc(Sc2c(C)cnc(O)c2N)c1	–	–	78 µM	1.4 µM	>55	> 1	41.5 µM	78 µM	–
CCc1c(C)nc(O)c(N)c1Sc1cc(C)cc(C)c1	0.015 µM	–	> 10 µM	0.014 µM	>714	> 4	2.1 µM	–	–
Cc1cc(C)cc(Sc2c([N+](=O)[O-])c(O)nc3ccccc23)c1	–	–	> 100 µM	3.8 µM	>26	–	> 10 µM	–	–
Cc1cnc(O)c([N+](=O)[O-])c1SC1=NCCS1	–	–	21.5 µM	17 µM	>1	–	–	–	–
Cc1cc(C)cc(Sc2c(C)cnc(O)c2[N+](=O)[O-])c1	> 10 µM	–	> 10 µM	0.12 µM	>83	–	–	–	> 10 µM
CCc1c(Sc2cc(C)cc(C)c2)cc(O)nc1C	0.4 µM	–	> 10 µM	0.5 µM	>20	–	–	–	–
Cc1cn([C@H]2C[C@H](N=[N+]=[N-])[C@@H](CO)O2)c(=O)[nH]c1=O [ZIDOVUDINE]	–	–	> 100 µM	–	–	–	–	–	–
Cc1cc(C)cc(Sc2c(C)cnc(O)c2N)c1	0.1 µM	–	> 10 µM	0.01 µM	>1000	–	> 10 µM	–	–
Cc1c(Sc2ccccc2)n(COCCO)c(=O)[nH]c1=O [HEPT]	> 6 µM	–	–	–	–	–	–	–	–
CC(C)=CCN1Cc2cc(Cl)cc3[nH]c(=S)n(c23)C[C@@H]1C	–	–	> 10 µM	> 10 µM	–	–	–	–	–
Cc1cc(O)nc(Sc2c(C)cnc(O)c2[N+](=O)[O-])n1	–	–	> 100 µM	> 100 µM	–	–	–	–	–

More lines, main results first:

IC50 [1]	IC50 (CEM-SS [8])	Structure (SMILES)	CC50 (CEM-SS [2])	IC50 [3]	Specific index (CEM-SS [4])	Specific index [5]	IC50 (CEM-SS [6])	CC50 (CEM-SS [7])	IC50 (CEM-SS [9])
> 4 µM	–	Cc1cccc(Sc2c(C)c[nH]c(=O)c2N)c1	–	–	–	–	–	–	–
> 10 µM	–	Cc1cccc(Sc2c(C)cnc(O)c2[N+](=O)[O-])c1	> 10 µM	–	–	–	–	–	–
